The values below come from ChEMBL document CHEMBL1147958, “Evaluation of the anti-inflammatory and anti-nociceptive activities of novel synthesized melatonin analogues” (2007).

Experiment [1] deals with Rattus norvegicus. Put plainly: Inhibition of carrageenan-induced paw oedema in Sprague-Dawley rat at 6.88 mg/kg, sc after 4 hrs. The experiment is classed as functional. The conditions noted are these: read-out: Inhibition, route subcutaneous. In outline: (§1)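 Rats (n = 6/group) got the test agent s.c. (0.5 mL) as a 30 min pretreatment. Oedema was induced by sub-plantar 1% lambda-carrageenan in saline into the right hind paw, with saline in the contralateral paw. Paw volume was measured by plethysmometer before injection and at 1, 2, 3 and 4 h, and expressed as % change from pre-drug values.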
For orientation: Carrageenan injected into the paw causes an acute inflammation.

The test system of experiment [2] is Rattus norvegicus. Put plainly: Inhibition of carrageenan-induced paw oedema in Sprague-Dawley rat at 6.88 mg/kg, sc after 1 hr. Format: functional. Particulars: read-out: Inhibition, route subcutaneous. Summed up: as §1
In experiment [3] the test system is Rattus norvegicus. Put plainly: Antinociceptive activity in Sprague-Dawley rat at 6.88 mg/kg, sc assessed as increase in latency time after 1 hr by hot plate method. Format: functional. The conditions noted are these: route subcutaneous. In outline:
(§2)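 Rats (n = 6/group) were dosed s.c. 30 min before testing on a hot-plate held at 52 °C, 30 s cut-off. Reaction latency was read at 1 and 2 h and expressed as % increase over each group's pre-drug basal latency, with indomethacin as the reference control. Groups were compared by ANOVA and Duncan's test.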
Background: In hot-plate and tail-flick tests a longer latency is read as antinociception.

In experiment [4] the test system is Rattus norvegicus. In words: Antinociceptive activity in Sprague-Dawley rat assessed as inhibition of number of indomethacin-induced gastric lesions at 6.88 mg/kg, sc. The experiment is classed as functional. Particulars: Stomach, route subcutaneous. Summed up:
(§3)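 Sprague-Dawley rats (120–130 g, food and water ad libitum) got indomethacin 20 mg/kg s.c. to induce gastric mucosal damage, with the test agent given s.c. at the time of indomethacin injection. Rats were killed 24 h later. Stomachs were opened along the greater curvature, rinsed with saline, and lesions counted and severity-scored on a previously described scale. Results are % decrease versus the indomethacin control.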

Experiment [5] relates to Mus musculus. In words: Antinociceptive activity in Swiss Albino mouse assessed as inhibition of acetic acid-induced writhes per 30 min at 6.88 mg/kg, sc. The conditions noted are these: 0.5 h, read-out: Inhibition.
Experiment [6] deals with Rattus norvegicus. In words: Inhibition of carrageenan-induced paw oedema in Sprague-Dawley rat at 6.88 mg/kg, sc after 3 hrs. The experiment is classed as functional. The conditions noted are these: read-out: Inhibition, route subcutaneous. Summed up: as §1
Experiment [7] deals with Rattus norvegicus. In words: Inhibition of carrageenan-induced paw oedema in Sprague-Dawley rat at 6.88 mg/kg, sc after 2 hrs. Format: functional. The conditions noted are these: read-out: Inhibition, route subcutaneous. Summed up:
as §1

The test system of experiment [8] is Rattus norvegicus. Put plainly: […] in Sprague-Dawley rat assessed as inhibition of indomethacin-induced gastric lesions severity at 6.88 mg/kg, sc. The conditions noted are these: Stomach, route subcutaneous. Format: functional. Summed up: as §3
Experiment [9] has as its system Rattus norvegicus. In words: Antinociceptive activity in Sprague-Dawley rat at 6.88 mg/kg, sc assessed as increase in latency time after 2 hrs by hot plate method. The experiment is classed as functional. The conditions noted are these: route subcutaneous. Summed up: as §2
For experiment [10], the system named is Rattus norvegicus. Put plainly: Antinociceptive activity in sc dosed Sprague-Dawley rat assessed as increase in latency time after 1 hr by hot plate method. Format: functional. In outline: as §2
The test system of experiment [11] is Rattus norvegicus. In words: Antinociceptive activity in sc dosed Sprague-Dawley rat assessed as increase in latency time after 2 hrs by hot plate method. The experiment is classed as functional. In outline: as §2
Experiment [12] deals with Rattus norvegicus. In words: Inhibition of carrageenan-induced paw oedema in Sprague-Dawley rat at 5.13 mg/kg, sc after 1 hr. Particulars: read-out: Inhibition, route subcutaneous. The experiment is classed as functional. Summed up:
as §1

The subject of experiment [13] is Rattus norvegicus. In words: […] in Sprague-Dawley rat assessed as inhibition of indomethacin-induced gastric lesions severity at 5.13 mg/kg, sc. Format: functional. Particulars: Stomach, route subcutaneous. In outline:
as §3

For experiment [14], the system named is Rattus norvegicus. In words: Inhibition of carrageenan-induced paw oedema in Sprague-Dawley rat at 5.13 mg/kg, sc after 4 hrs. Format: functional. The conditions noted are these: read-out: Inhibition, route subcutaneous. In outline:
as §1

Experiment [15] deals with Rattus norvegicus. Put plainly: Inhibition of carrageenan-induced paw oedema in Sprague-Dawley rat at 5.13 mg/kg, sc after 2 hrs. The experiment is classed as functional. Particulars: read-out: Inhibition, route subcutaneous. Summed up: as §1
For experiment [16], the system named is Rattus norvegicus. Put plainly: Antinociceptive activity in Sprague-Dawley rat at 5.13 mg/kg, sc assessed as increase in latency time after 2 hrs by hot plate method. The experiment is classed as functional. Particulars: route subcutaneous. In outline:
as §2

The subject of experiment [17] is Rattus norvegicus. In words: Antinociceptive activity in Sprague-Dawley rat assessed as inhibition of number of indomethacin-induced gastric lesions at 5.13 mg/kg, sc. The experiment is classed as functional. The conditions noted are these: Stomach, route subcutaneous. In outline:
as §3

For experiment [18], the system named is Rattus norvegicus. In words: Inhibition of carrageenan-induced paw oedema in Sprague-Dawley rat at 5.13 mg/kg, sc after 3 hrs. Particulars: read-out: Inhibition, route subcutaneous. Format: functional. Summed up: as §1
Experiment [19] concerns Rattus norvegicus. In words: Antinociceptive activity in Sprague-Dawley rat at 5.13 mg/kg, sc assessed as increase in latency time after 1 hr by hot plate method. Format: functional. The conditions noted are these: route subcutaneous. Summed up:
as §2

Experiment [20] relates to Mus musculus. In words: Antinociceptive activity in Swiss Albino mouse assessed as inhibition of acetic acid-induced writhes per 30 min at 5.13 mg/kg, sc. Particulars: 0.5 h, read-out: Inhibition.

Structures are written as SMILES.

For the compound `COc1ccc2c(c1)c(CCNC(C)=O)c1n2CC(c2ccccc2)=C(C#N)C1=N`, the inhibition in vivo at 6.88 mg/kg was found to be 36.3% with Rattus norvegicus [1]; 52.2% in the experiment with Rattus norvegicus [2]; 30.2% in the experiment on Rattus norvegicus [4]; 40.7% in the experiment on Mus musculus [5]; 48% in the experiment on Rattus norvegicus [6]; 55.2% with Rattus norvegicus [7]. Also, in the experiment with Rattus norvegicus [8], the inhibition in vivo at 6.88 mg/kg was found to be 53.6%. The Activity in the experiment with Rattus norvegicus [3] worked out at 31.7%; in the experiment with Rattus norvegicus [9], 56.2%.
As to `COc1ccc2c(c1)c(CC(=O)O)c(C)n2C(=O)c1ccc(Cl)cc1` [INDOMETHACIN], the figures for the Activity in the experiment with Rattus norvegicus [10] and in the experiment with Rattus norvegicus [11] were 176.7% and 286.6%, respectively.
In the case of `COc1ccc2c(c1)c(CCNC(C)=O)c1n2C(=O)C=C1C`, the inhibition in vivo at 5.13 mg/kg is 67.3% in the experiment with Rattus norvegicus [12]; 82.6% in the experiment with Rattus norvegicus [13]; 28.8% in the experiment with Rattus norvegicus [14]; 59.4% in the experiment with Rattus norvegicus [15]; 72.6% in the experiment with Rattus norvegicus [17]; 43% in the experiment with Rattus norvegicus [18]. Besides, in the experiment on Mus musculus [20], the inhibition in vivo at 5.13 mg/kg worked out at 68.7%. Besides, the Activity came out at 144.6% in the experiment with Rattus norvegicus [16] and 116.6% in the experiment with Rattus norvegicus [19].
